Test results reported in ChEMBL document CHEMBL1132439, “Selective A(3) adenosine receptor antagonists: water-soluble 3, 5-diacyl-1,2,4-trialkylpyridinium salts and their oxidative generation from dihydropyridine precursors” (J Med Chem, 1999).

Key:
[1] = biological target: T1, Adenosine receptor A1 (Rattus norvegicus) (UniProt P25099); assay: (§1) Displacement of [3H]R-PIA from Adenosine A1 receptor of rat brain membranes; assay type: cell membranes; conditions: Membrane
T1 sequence (whole entry): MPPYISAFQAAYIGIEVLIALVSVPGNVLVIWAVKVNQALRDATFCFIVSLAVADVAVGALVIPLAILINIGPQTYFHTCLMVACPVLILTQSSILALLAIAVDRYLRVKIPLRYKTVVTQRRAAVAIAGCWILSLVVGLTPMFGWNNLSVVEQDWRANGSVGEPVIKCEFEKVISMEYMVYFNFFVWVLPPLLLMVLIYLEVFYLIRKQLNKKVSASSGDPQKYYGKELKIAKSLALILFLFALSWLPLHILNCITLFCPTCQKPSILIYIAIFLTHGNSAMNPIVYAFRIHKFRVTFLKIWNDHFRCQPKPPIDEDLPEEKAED
Summary of the method: (§2)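 Rat cerebral cortex membranes prepared with adenosine deaminase 3 units/mL, also present in a 30 min preincubation at 30 °C and during radioligand incubation. Nonspecific binding defined with 10 μM 2-chloroadenosine. Compounds dissolved in DMSO, diluted in buffer (≤1% DMSO). Filtration over GF/B filters.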

Adenosine receptor A2a = Adenosine receptor A2a (Rattus norvegicus, UniProt P30543); assay: Displacement of [3H]CGS-21680 from Adenosine A2A receptor of rat striatal membranes.; assay type: cell membranes, Membrane
Summary of the method: (§3)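 Rat striatal membranes prepared with adenosine deaminase 3 units/mL, also present in a 30 min preincubation at 30 °C and during radioligand incubation. Nonspecific binding defined with 20 μM 2-chloroadenosine. Compounds dissolved in DMSO, diluted in buffer (≤1% DMSO). Filtration over GF/B filters. IC50 from at least five competitor concentrations spanning 3 log units, converted to Ki by Cheng-Prusoff; n = 3–6, or % specific binding displaced at 10⁻⁴ M.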

[2] = biological target: T1, Adenosine receptor A1 (Rattus norvegicus); assay: Displacement of [3H]R-PIA from Adenosine A1 receptor from rat brain membranes at 10^-4M; assay type: cell membranes; conditions: Membrane; summary of the method: as §2
[3] = biological target: Adenosine receptor A2a (Rattus norvegicus) (UniProt P30543); assay: Displacement of [3H]CGS-21680 from Adenosine A2A receptor of rat striatal membranes at 10^-4M; assay type: cell membranes; conditions: Membrane; summary of the method: as §3
Adenosine receptor A1 = biological target: T2, Adenosine receptor A1 (Rattus norvegicus, UniProt P25099); assay: as §1; assay type: cell membranes, Membrane; summary of the method: as §2
T2 sequence (P25099 whole entry): T1 sequence (whole entry)

Adenosine receptor A2a (Rattus norvegicus), sequence (P30543 whole entry): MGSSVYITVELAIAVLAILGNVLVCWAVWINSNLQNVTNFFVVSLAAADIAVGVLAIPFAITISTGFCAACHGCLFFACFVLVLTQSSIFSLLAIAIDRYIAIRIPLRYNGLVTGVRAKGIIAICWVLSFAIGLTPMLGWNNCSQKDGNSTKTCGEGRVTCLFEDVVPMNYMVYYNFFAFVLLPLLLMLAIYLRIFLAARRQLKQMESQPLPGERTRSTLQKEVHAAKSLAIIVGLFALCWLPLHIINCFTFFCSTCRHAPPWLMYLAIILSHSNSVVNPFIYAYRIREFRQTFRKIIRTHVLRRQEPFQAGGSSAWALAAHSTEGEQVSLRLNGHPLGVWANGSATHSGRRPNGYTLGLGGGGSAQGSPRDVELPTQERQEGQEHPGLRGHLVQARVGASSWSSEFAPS
Adenosine receptor A2a, sequence (P30543 whole entry): as above

Structure (SMILES) | Displacement [1] | Ki (Adenosine receptor A2a) | Displacement [2] | Displacement [3] | Ki (Adenosine receptor A1)
CCCOC(=O)c1c(CCC)c(C(=O)SCC)c(CCOCc2ccccc2)[n+](C)c1-c1ccccc1 | 21% | 11.9 µM | – | – | –
CCCOC(=O)c1c(CC)c(C(=O)SCC)c(CC)[n+](C)c1-c1ccccc1 | – | 18.7 µM | < 10% | – | –
CCCOC(=O)c1c(CCC)c(C(=O)SCCCF)c(CC)[n+](C)c1-c1ccccc1 | – | 7.37 µM | < 10% | – | –
CCCOC(=O)c1c(CCC)c(C(=O)SCC)c(CC)[n+](C)c1-c1ccccc1 | – | – | < 10% | 25% | –
CCOC(=O)c1c(CC)c(C(=O)SCC)c(C2CCC2)[n+](C)c1-c1ccccc1 | – | 33.2 µM | – | – | 88 µM
CCOC(=O)c1c(CCN2C(=O)c3ccccc3C2=O)c(C(=O)SCC)c(CC)[n+](C)c1-c1ccccc1 | – | 2.15 µM | – | – | 1.53 µM
CCSC(=O)c1c(CC)c(C(=O)OCCF)c(-c2ccccc2)[n+](C)c1CC | – | 56.6 µM | 30% | – | –
CCOC(=O)c1c(CC)c(C(=O)SCC)c(CC)[n+](C)c1-c1ccccc1 | – | 11.6 µM | – | – | 31.9 µM
CCOC(=O)c1c(CC)c(C(=O)SCC)c(CC)[n+](CC)c1-c1ccccc1 | – | – | – | 25% | –
CCCOC(=O)c1c(CCSC(C)=O)c(C(=O)SCC)c(CC)[n+](C)c1-c1ccccc1 | – | 53.2 µM | 45% | – | –
CCCCc1c(C(=O)SCC)c(CC)c(C(=O)OCC)c(-c2ccccc2)[n+]1C | – | 6.02 µM | – | – | 14.5 µM
CCOC(=O)c1c(CC)c(C(=O)SCC)c(CC)[n+](C)c1C1CCCC1 | – | 7.72 µM | – | – | –
CCC[n+]1c(CC)c(C(=O)SCC)c(CC)c(C(=O)OCC)c1-c1ccccc1 | – | – | – | 28% | 76.9 µM
CCOC(=O)c1c(CC)c(C(=O)SCC)c(C)[n+](C)c1-c1ccccc1 | – | 20.8 µM | 22% | – | –
